Assay results from different studies.
Compare with care: the assays were run in different laboratories.
KIT T670I/V559D: Mast/stem cell growth factor receptor Kit (KIT, Homo sapiens, UniProt P10721, T670I/V559D)
KIT: Mast/stem cell growth factor receptor Kit (KIT, Homo sapiens, UniProt P10721)
KIT A829P: Mast/stem cell growth factor receptor Kit (KIT, Homo sapiens, UniProt P10721, A829P)
KIT V559D/V654A: Mast/stem cell growth factor receptor Kit (KIT, Homo sapiens, UniProt P10721, V559D/V654A)
KIT V559D: Mast/stem cell growth factor receptor Kit (KIT, Homo sapiens, UniProt P10721, V559D)
KIT L576P: Mast/stem cell growth factor receptor Kit (KIT, Homo sapiens, UniProt P10721, L576P)

| Structure (SMILES) | target | read-out | technique | tested at | remaining binding [%] |
| --- | --- | --- | --- | --- | --- |
| O=C(c1ccc(Nc2nccc(-c3cc4ccccc4s3)n2)cc1)N1CCC(N2CCCC2)CC1 | KIT T670I/V559D | binding | competition with immobilised ligand | 1 µM | 24 |
| COc1cnc(Nc2cccc(S(N)(=O)=O)c2)nc1N1CCN(c2ccccc2)CC1 | KIT | binding | competition with immobilised ligand | 1 µM | 93 |
| C=CC(=O)N1CCC(C(=O)NCC(=O)N2CCN(c3nc(-c4cnc(N)nc4C(F)F)nc(N4CCOCC4)n3)CC2)CC1 | KIT A829P | binding | competition with immobilised ligand | 1 µM | 100 |
| COc1ccc2c(c1)O[C@H](c1ccc(OC)c(OC)c1)C[C@@H]2NC(=O)C1(c2ccc3c(c2)OC(F)(F)O3)CC1 | KIT | cell-free assay | competition with immobilised ligand | 1 µM | 100 |
| CN(C)c1ncc(F)c(-c2cnn3ncccc23)n1 | KIT V559D/V654A | binding | – | 1 µM | 68 |
| COc1ccc2c(O[C@@H]3C[C@H]4C(=O)N[C@]5(C(=O)O)CC5/C=C\CCCCC[C@H](NC(=O)OC5CCCC5)C(=O)N4C3)cc(-c3csc(NC(=O)C(C)C)n3)nc2c1C (stereo partly shown) | KIT | cell-free assay | competition with immobilised ligand | 1 µM | 100 |
| CN1CCN(c2ccc(Nc3nccc(-c4cccc([N+](=O)[O-])c4)n3)cc2C(F)(F)F)CC1 | KIT V559D | binding | – | 10 µM | 0 |
| Nc1ncc2c(n1)-c1c([nH]c3ccc(C#CC4CC4)cc13)CCCC2 | Mast/stem cell growth factor receptor Kit, autoinhibited (KIT, Homo sapiens, UniProt P10721) | binding | competition with immobilised ligand | 1 µM | 86 |
| C[C@H]1CCN(c2nccc(-c3cnn4ncccc34)n2)C1 | KIT V559D/V654A | binding | – | 1 µM | 79 |
| O=C(Nc1c[nH]nc1C(=O)NC1CCNCC1)c1cc(F)cc(F)c1 | KIT V559D/V654A | binding | competition with immobilised ligand | 1 µM | 100 |
| CCS(=O)(=O)c1cc2cc(C[C@](O)(CC(C)(C)c3ccc(F)cc3C(N)=O)C(F)(F)F)[nH]c2cn1 | KIT L576P | cell-free assay | competition with immobilised ligand | 1 µM | 83 |
| Cc1cnc(Nc2ccc(C(=O)N3CCC(N4CCCC4)CC3)cc2)nc1-c1cc2ccccc2s1 | KIT A829P | binding | competition with immobilised ligand | 1 µM | 7.2 |
| FC(F)(F)c1ccc2c(c1)nc(-c1cccnc1)n2C1CC1 | KIT V559D | cell-free assay | competition with immobilised ligand | 1 µM | 100 |
| N[C@@H]1CCN(c2nccc(-c3cnn4ncccc34)n2)C1 | Mast/stem cell growth factor receptor Kit (KIT, Homo sapiens, UniProt P10721, D816H) | binding | – | 1 µM | 100 |
| O=C(NCCCN1CCOCC1)c1ccc(Nc2nccc(-c3cc4ccccc4s3)n2)cc1 | KIT L576P | binding | competition with immobilised ligand | 1 µM | 8.7 |
| O=C(O)[C@H]1[C@H](Cn2nnc3ccccc3c2=O)CC[C@@H]1C(=O)c1ccc(OCCC2CCOCC2)cc1 | KIT A829P | cell-free assay | competition with immobilised ligand | 1 µM | 84 |
| c1cnn2ncc(-c3ccnc(N4CCC45COC5)n3)c2c1 | Mast/stem cell growth factor receptor Kit (KIT, Homo sapiens, UniProt P10721, D816V) | binding | – | 1 µM | 93 |
| O=C(Nc1cnc(Oc2ccc(F)cc2)nc1)N1CCc2ncccc2[C@@H]1c1ccc(F)cc1 | KIT T670I/V559D | cell-free assay | competition with immobilised ligand | 1 µM | 84 |
| F[C@@H]1CCN(c2nccc(-c3cnn4ncccc34)n2)C1 | KIT V559D/V654A | binding | – | 1 µM | 74 |
